# Measured values from different studies.
# Each line is one published result; the experiments were not run side by side.
# Organism: Plasmodium falciparum
# Observed: parasite growth
Structure (SMILES),method,strain,time,setting,IC50
CCN(CC)CCCC(C)Nc1ccnc2cc(Cl)ccc12 (stereo not shown),,D6,,blood stage,0.014 µg/mL
Clc1ccc2c(c1)nc(NCCNCc1ccccc1)n2Cc1ccccc1,,K1,,"drug-resistant strain, blood stage",212 nM
COC1=CC(c2ccc[nH]2)=NC1=Cc1ccc(CCCCCCCCCCCO)[nH]1,,7G8,,"drug-resistant strain, blood stage",93 nM
Clc1ccc2c(N3CCN(CCCN4CCN(c5ccnc6cc(Cl)ccc56)CC4)CC3)ccnc2c1,,3D7,,blood stage,4.4 nM
COC1=CC(c2ccc[nH]2)=NC1=Cc1ccc(CCCCCCCCCCO)[nH]1,,7G8,,"drug-resistant strain, blood stage",168 nM
NCCNc1nc2cc(Cl)ccc2n1Cc1ccccc1,,K1,,"drug-resistant strain, blood stage",339 nM
CCN(CC)CCCC(C)Nc1ccnc2cc(Cl)ccc12 (stereo not shown),,W2,,drug-resistant strain,310 nM
COC1=CC(c2ccco2)=NC1=Cc1ccc(CCCCCCCCCC(C)O)[nH]1 (stereo not shown),,DD2,,"drug-resistant strain, blood stage",> 2500 nM
COc1cc(CO)c(-c2ccc3c(c2O)[C@@H](C)N[C@H](C)C3)c2cccc(O)c12,SYBR Green,W2,,"drug-resistant strain, blood stage",303 nM
CCN(CC)CCCC(C)Nc1ccnc2cc(Cl)ccc12 (stereo not shown),,DD2,,drug-resistant strain,102 nM
CCN(CC)CCCC(C)Nc1ccnc2cc(Cl)ccc12 (stereo not shown),,,,blood stage,10.9 nM
CCN(CC)CCCC(C)Nc1ccnc2cc(Cl)ccc12 (stereo not shown),,W2,72 h,drug-resistant strain,360 nM
Clc1ccc2c(nc(N3CCNCC3)n2Cc2ccccc2)c1Cl,,K1,,"drug-resistant strain, blood stage",32 nM
CCN(CC)CCCC(C)Nc1ccnc2cc(Cl)ccc12 (stereo not shown),,7G8,,"drug-resistant strain, blood stage",63 nM
CCN(CC)CCCC(C)Nc1ccnc2cc(Cl)ccc12 (stereo not shown),,W2,72 h,"drug-resistant strain, blood stage",0.155 µg/mL
COC1=CC(c2cccn2C)=NC1=Cc1ccc(CCCCCCCCCC(C)O)[nH]1 (stereo not shown),,7G8,,"drug-resistant strain, blood stage",1000 nM
OC(c1cc(C(F)(F)F)nc2c(C(F)(F)F)cccc12)C1CCCCN1 (stereo not shown),,3D7,,blood stage,4.8 nM
Brc1ccc2c(c1)nc(C1CCNCC1)n2Cc1ccccc1,,K1,,"drug-resistant strain, blood stage",61 nM
CCCCCCCCCCOc1cc2c(O)c(C(=O)OCC)cnc2cc1OCC,SYBR Green,3D7,,blood stage,< 5.7 nM
CC1=C(C)C(c2ccc[nH]2)=NC1=Cc1ccc(CCCCCCCCCC(C)O)[nH]1 (stereo not shown),,7G8,,"drug-resistant strain, blood stage",627 nM
C[C@@H]1CC[C@H]2[C@@H](C)C(=O)O[C@@H]3O[C@@]4(C)CC[C@@H]1[C@]32OO4,,D6,,blood stage,0.005 µg/mL
CCc1ccc(C2=NC(=Cc3ccc(CCCCCCCCCC(C)O)[nH]3)C(OC)=C2)[nH]1 (stereo not shown),,7G8,,"drug-resistant strain, blood stage",24 nM
CCN(CC)CCCC(C)Nc1ccnc2cc(Cl)ccc12 (stereo not shown),,K1,,"drug-resistant strain, blood stage",280 nM
NC1CCN(c2nc3cc(Cl)ccc3n2Cc2ccccc2)CC1,,K1,,"drug-resistant strain, blood stage",14 nM
COC1=CC(c2ccc[nH]2)=NC1=Cc1ccc(CCCCCCCCCCCCO)[nH]1,,DD2,,"drug-resistant strain, blood stage",23 nM
